Hits are enriched below; roughly 2.3% of the tested compounds scored in any of these assays.
DNMT1 block: human DNMT1 methyltransferase inhibitors, primary screen, biochemical, molecular beacon, fluorescence, HinP1I cleavage, uHTS | DNA (cytosine-5)-methyltransferase 1 (Homo sapiens), P26358 | inhibition (reported as % activation of signal), % at 10 µM | 360,000 compounds, 0.83% hits; in the data active = inhibition above about 50%
SUMO1-SIM PPI: modulators of SUMO1 protein-protein interactions, primary screen, biochemical, uHTS; inhibition, % at 20 µM; AID 602429, 2012; 360,000 compounds, 0.33% hits; Small ubiquitin-related modifier 1 (Homo sapiens), P63165; SUMO1 binding to a labelled peptide, TR-FRET, 1 h; in the data active = inhibition above about 37%
Target sequence (P63165 whole entry, looked up): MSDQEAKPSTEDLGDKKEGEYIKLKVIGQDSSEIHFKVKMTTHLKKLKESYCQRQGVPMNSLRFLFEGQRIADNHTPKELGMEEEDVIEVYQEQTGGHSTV
Rpn11 block: Rpn11 (PSMD14) deubiquitinase inhibitors, primary screen, biochemical, fluorescence polarization, uHTS | AID 588493, 2011 | 26S proteasome non-ATPase regulatory subunit 14 (Homo sapiens), O00487 | inhibition, % at 20 µM | 360,000 compounds, 0.59% hits | human 26S proteasome, Ub4-pepOG fluorescence polarization; 20S core pre-blocked with epoxomicin;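 active = inhibition at 20 µM, scaled to each plate's controls, above about 33%, limit read from the data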
LMPTP inh: LMPTP phosphatase inhibitors, primary screen, biochemical, fluorescence intensity, uHTS | Low molecular weight phosphotyrosine protein phosphatase (Homo sapiens), P24666 | recombinant LMPTP-A, OMFP fluorogenic substrate | inhibition, % at 20 µM | 360,000 compounds, 0.22% hits;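 active = compounds that cut the enzyme signal by at least half of the control window in the single-dose screen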
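Test system – LMPTP-A phosphatase enzyme · Quantity – 0.625 nM LMPTP-A final · Reagent – OMFP substrate, 400 µM final · Dosing – one test concentration per compound, 20 µM, with 3% DMSO overall · Timing – 50 min enzyme reaction at room temperature, protected from light · Detection – fluorescence intensity · Controls – substrate-only low control, DMSO enzyme-plus-substrate high control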
STEP inh: STEP phosphatase inhibitors, primary screen, biochemical, fluorescence intensity, uHTS; inhibition, % at 20 µM; 360,000 compounds, 0.25% hits; recombinant STEP, OMFP fluorogenic substrate; Tyrosine-protein phosphatase non-receptor type 5 (Homo sapiens), P54829; AID 588621, 2011;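 active = inhibition at 20 µM, scaled per plate between control wells, above about 37%, limit read from the data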
Target sequence (P54829 whole entry, looked up): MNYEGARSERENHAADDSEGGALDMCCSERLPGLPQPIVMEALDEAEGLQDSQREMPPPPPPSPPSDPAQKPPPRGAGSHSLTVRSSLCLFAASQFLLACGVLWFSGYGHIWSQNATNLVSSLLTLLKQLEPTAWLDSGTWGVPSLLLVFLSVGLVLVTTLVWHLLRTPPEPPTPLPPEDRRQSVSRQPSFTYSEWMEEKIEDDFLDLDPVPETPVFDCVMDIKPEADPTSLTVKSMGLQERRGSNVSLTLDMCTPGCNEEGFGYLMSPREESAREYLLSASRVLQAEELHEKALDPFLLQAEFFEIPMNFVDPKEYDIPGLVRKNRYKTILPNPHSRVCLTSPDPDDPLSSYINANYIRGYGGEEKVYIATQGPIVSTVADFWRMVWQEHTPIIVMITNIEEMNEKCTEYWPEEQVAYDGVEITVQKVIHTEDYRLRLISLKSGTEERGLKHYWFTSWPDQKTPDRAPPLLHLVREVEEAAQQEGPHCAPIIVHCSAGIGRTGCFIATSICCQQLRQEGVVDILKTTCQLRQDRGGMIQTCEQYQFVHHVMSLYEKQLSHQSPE
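Material: STEP (striatal-enriched tyrosine phosphatase) enzyme, cell-free; Compound dosing: 20 µM single dose in 1% DMSO; Technique: fluorescence read at 480 nm ex / 540 nm em; Times: reaction 20 min, ambient temperature; Medium: 50 mM Bis-Tris pH 6.0 with 2.5 mM DTT and 0.005% Tween 20; Also added: OMFP at 25 µM.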
Scp1 inh: Scp-1 phosphatase inhibitors, primary screen, biochemical, colorimetric, uHTS. Recombinant Scp1, phosphopeptide, malachite green phosphate absorbance. inhibition, % at 20 µM. 340,000 compounds, 0.88% hits. Carboxy-terminal domain RNA polymerase II polypeptide A small phosphatase 1 (Homo …;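 active = inhibition above about 50% at 20 µM, limit read from the data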
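Test system – truncated SCP-1 phosphatase (76-261aa) · Reagent – Phosphorylated 17-residue peptide substrate · Incubation – 45 min room-temperature reaction, 5 min colour, 30 min stabiliser · Detection – colorimetric phosphate reagent with accelerator and stabiliser, absorbance at 630 nm · Measure – % inhibition at 20 µM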
Scp1 confirm: Scp-1 phosphatase inhibitors, retest, confirmation, biochemical, colorimetric, single concentration; recombinant SCP-1 catalytic domain, phosphate release, malachite green absorbance; shares compounds with Scp1 inh; inhibition, % at 20 µM; 2,500 compounds, 61% hits; AID 540281, 2011
MG interference: colorimetric readout interference by compounds, confirmation, artefact control for Scp-1 inhibitor project, biochemical, single concentration. 2,500 tested, under 10 active. apparent inhibition (interference), % at 20 µM. shares compounds with Scp1 inh. Colorimetric interference counterscreen, malachite green absorbance 630 nm;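 note: compounds added after enzyme reaction finished so only phosphate colour detection is probed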
Scp1 DSF: Scp-1 binding by thermal shift, confirmation, orthogonal assay for Scp-1 inhibitor project, biophysical, differential scanning fluorimetry. shares compounds with Scp1 inh. Recombinant SCP1, Sypro Orange thermal shift Tm. thermal shift relative to vanadate control, % at 40 µM. 1,500 compounds, 25% hits. AID 540329, 2011;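 active = substances whose mean melting-temperature shift, as a percentage of the reference inhibitor's shift, reaches about 5.3%, limit read from the data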
Of the large screens only hits and unclear results are named; the others gave an inactive call (follow-up assays come after a bar, where shown).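 Rule for the calls, unless noted: active = inhibition of at least 30% at 20 µM; inactive = the rest.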

COc1ccc(NC(=O)N(C)C[C@H]2Oc3c(NC(=O)c4ccncc4)cccc3C(=O)N([C@H](C)CO)C[C@@H]2C)cc1	Scp1 inh 60.8 | Scp1 confirm inactive | MG interference inactive
COc1ccccc1NC(=O)c1cccc(S(=O)(=O)N2CCOCC2)c1	none
CCc1ccc(NC(=O)C(=O)N/N=C(\C)CC(=O)NCc2ccc(Cl)cc2)cc1	Scp1 inh 80 | Scp1 confirm inactive | MG interference inactive
COc1ccccc1-c1nnc2sc(-c3cnccn3)nn12	Scp1 inh 70 | Scp1 confirm 56 | MG interference inactive | Scp1 DSF 5.8
COc1ccccc1-c1sc2ccccc2c1-c1ccc2c(c1)OCO2	none
Cc1ccccc1N=C1NC(=O)/C(=C/c2cccn2-c2cccc(C(=O)O)c2)S1	Scp1 inh 66 (no result: DNMT1 block, SUMO1-SIM PPI, Rpn11 block, LMPTP inh, STEP inh) | Scp1 confirm 65 | MG interference inactive | Scp1 DSF inactive
Cc1cc(Nc2ccccc2)n(-c2ccc(Br)cc2)n1	Scp1 inh 54 | Scp1 confirm inactive | MG interference inactive
O=C(Cn1ccc(NC(=O)OCc2ccccc2)nc1=O)NCc1ccc2c(c1)OCO2	none | Scp1 confirm inactive | MG interference inactive
CC1(C(O)(C#CC[N+]2(C)CCCCC2)c2ccccc2)CCCC1 (configuration not stated)	Scp1 inh 98 | Scp1 confirm 94 | MG interference inactive | Scp1 DSF inactive
CCOC(=O)C1CCN(c2c(NCc3ccc(C(=O)Nc4ccc(C)cc4)cc3)c(=O)c2=O)CC1	none
COc1cc(/C=C/c2cc[n+](C)cc2)ccc1OCC(=O)Nc1ccccc1	Scp1 inh 77 | Scp1 confirm 89 | MG interference inactive | Scp1 DSF inactive
CCCN(CCC)CCNC(=O)c1cc2c(=O)n(C)c3ccccc3c2n1C	Scp1 inh 90 | Scp1 confirm inactive | MG interference inactive
c1ccc(CSc2nc3ccccc3[nH]2)cc1	none
CC(C)c1ccc(NC(=O)C2CC(=O)N(C(C)C)C2)cc1 (configuration not stated)	none | Scp1 confirm inactive | MG interference inactive
CC[C@H](C)[C@H]1CNC(=S)N1CC1CCN(CC)CC1	none (no result: Scp1 inh)
FC(F)(F)c1cnc(C(c2ccccc2)c2ncn[nH]2)c(Cl)c1 (configuration not stated)	Scp1 inh 98 | Scp1 confirm inactive | MG interference inactive
O=C(O)c1ccccc1NC(=O)C1CCN(S(=O)(=O)c2cccc3nsnc23)CC1	none
CCOc1ccc(NC(=O)C2CCCN2C(=O)Oc2ccccc2)cc1 (configuration not stated)	Scp1 inh 54 | Scp1 confirm inactive | MG interference inactive
O=C(COC(=O)/C=C/c1ccco1)Nc1ncc(Cl)cc1Cl	Scp1 inh 56.7 | Scp1 confirm 56.2 | MG interference inactive | Scp1 DSF inactive
CC(/C=C/c1ccco1)=N\NC(=O)c1cccnc1	Scp1 inh 54.5 | Scp1 confirm 33.4 | MG interference inactive | Scp1 DSF inactive
Cn1c(SCC(=O)n2c3c(c4ccccc42)CCCC3)nnc1-c1ccccc1	none
COc1ccc(OC)c(CNC(=O)C2CCCN(S(=O)(=O)N3CCC(C)CC3)C2)c1 (configuration not stated)	none
CCCOCC(O)CCc1n[nH]c(=S)n1-c1ccccc1 (configuration not stated)	Scp1 inh 60 | Scp1 confirm inactive | MG interference inactive
C/C(Cn1nc([N+](=O)[O-])cc1C)=N\NC(=O)c1ccc(C(C)(C)C)cc1	Scp1 inh 81 | Scp1 confirm inactive | MG interference inactive
COc1ccc(C(=O)O)cc1NC(=S)NC(=O)c1ccc(-c2ccc(Cl)cc2)o1	none
O=C(Cc1ccccc1)N/N=C/c1ccc(OCC(=O)Nc2ccccc2)cc1	Scp1 inh 82 | Scp1 confirm 44 | MG interference inactive | Scp1 DSF inactive
O=C(CCN1C(=O)c2ccccc2C1=O)N1CCN(C(=O)c2ccccc2)CC1	none
O=C(CN1CCN(C(=O)C2COc3ccccc3O2)CC1)Nc1ccccc1 (configuration not stated)	none
COc1cc2ccccc2cc1C(=O)NC(=S)Nc1ccc(C(=O)O)cc1	Scp1 inh 61 | Scp1 confirm 52 | MG interference inactive | Scp1 DSF inactive
CCCN(S(=O)(=O)c1ccccc1F)S(=O)(=O)c1ccccc1Br	none
CC(=O)c1ccc(NC(=O)CSc2ccsc2[N+](=O)[O-])cc1	Scp1 inh 72.3 | Scp1 confirm 63.5 | MG interference inactive | Scp1 DSF 7.1
CCC(=O)Nc1ccc(NC(=S)NC(=O)/C=C/c2ccccc2)cc1	Scp1 inh 67 | Scp1 confirm inactive | MG interference inactive
CCN(CC)CCNC(=O)c1ccc(NC(=O)C2CCN(c3ncnc4sc(C)c(C)c34)CC2)cc1	Scp1 inh 112 | Scp1 confirm inactive | MG interference inactive
O=C(CSc1nc(O)cc(=O)[nH]1)C1CC1	Scp1 inh 53 | Scp1 confirm inactive | MG interference inactive

Compound activity: PubChem BioAssay, Sanford-Burnham Center for Chemical Genomics
